Experiment [1] concerns the target T1, Protein deacetylase HDAC6 (Homo sapiens) (UniProt Q9UBN7).
T1 sequence (whole entry): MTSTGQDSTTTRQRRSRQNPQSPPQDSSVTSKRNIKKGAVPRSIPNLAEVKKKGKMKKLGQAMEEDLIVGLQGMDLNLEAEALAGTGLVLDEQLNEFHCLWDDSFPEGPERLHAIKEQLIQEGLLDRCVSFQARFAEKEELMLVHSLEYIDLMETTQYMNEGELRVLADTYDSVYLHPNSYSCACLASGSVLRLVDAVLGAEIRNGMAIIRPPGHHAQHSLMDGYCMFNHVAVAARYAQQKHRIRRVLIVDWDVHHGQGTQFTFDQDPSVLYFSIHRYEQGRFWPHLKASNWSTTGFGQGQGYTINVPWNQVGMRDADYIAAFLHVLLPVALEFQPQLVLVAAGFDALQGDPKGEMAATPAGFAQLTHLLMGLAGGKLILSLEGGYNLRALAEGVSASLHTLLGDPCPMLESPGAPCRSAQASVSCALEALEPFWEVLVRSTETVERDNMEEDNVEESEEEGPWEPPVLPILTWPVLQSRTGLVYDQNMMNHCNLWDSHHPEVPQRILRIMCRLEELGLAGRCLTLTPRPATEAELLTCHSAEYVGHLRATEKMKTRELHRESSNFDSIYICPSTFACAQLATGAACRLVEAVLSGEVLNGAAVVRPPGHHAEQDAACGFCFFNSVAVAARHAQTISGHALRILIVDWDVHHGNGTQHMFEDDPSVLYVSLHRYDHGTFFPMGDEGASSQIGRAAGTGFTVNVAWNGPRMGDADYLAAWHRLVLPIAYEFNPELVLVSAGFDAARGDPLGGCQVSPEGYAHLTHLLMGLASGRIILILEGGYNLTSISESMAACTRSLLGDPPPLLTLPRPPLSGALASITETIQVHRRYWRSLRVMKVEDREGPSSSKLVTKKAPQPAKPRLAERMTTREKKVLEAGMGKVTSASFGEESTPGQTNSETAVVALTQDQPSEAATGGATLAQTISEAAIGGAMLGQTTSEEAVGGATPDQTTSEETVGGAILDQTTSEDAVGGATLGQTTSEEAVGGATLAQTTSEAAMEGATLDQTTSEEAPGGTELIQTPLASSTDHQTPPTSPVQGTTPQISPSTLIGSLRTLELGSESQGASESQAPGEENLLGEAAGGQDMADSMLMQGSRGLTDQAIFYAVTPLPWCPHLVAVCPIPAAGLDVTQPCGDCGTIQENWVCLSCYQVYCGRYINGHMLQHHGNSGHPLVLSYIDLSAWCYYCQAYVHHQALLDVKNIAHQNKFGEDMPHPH
In words: Inhibition of human HDAC6 (unknown origin) at 0.01 to 5 uM using Fluor de Lys substrate fluorimetric assay. An outline of the steps:
(§1)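 Recombinant HDAC6 incubated 1 h with inhibitor (0–5 μM) and class II-specific Fluor de Lys substrate, then developer added and fluorescence read. Compound with substrate and developer but no enzyme served as interference control. Three experiments, each in triplicate.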

Experiment [2] deals with Histone deacetylase 1 (Homo sapiens) (UniProt Q13547). In words: Inhibition of human HDAC1 (unknown origin) at 0.01 to 1 uM using Fluor de Lys substrate fluorimetric assay.
Experiment [3] has as its target T1, Protein deacetylase HDAC6 (Homo sapiens). In words: Inhibition of human HDAC6 (unknown origin) at 5 uM using Fluor de Lys substrate fluorimetric assay. Summed up: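 Recombinant HDAC6 from a fluorimetric kit, with a substrate specific for class II activity. Enzyme, inhibitor (0–5 μM) and Fluor de Lys substrate incubated 1 h, then developer added before the fluorescence read. Compound-only controls without enzyme, with substrate and developer, checked for signal interference. Three independent experiments, each in triplicate.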

The target in experiment [4] is Histone deacetylase 1 (Homo sapiens) (UniProt Q13547). Put plainly: Inhibition of human HDAC1 (unknown origin) at 1 uM using Fluor de Lys substrate fluorimetric assay. An outline of the steps: (§2)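 Recombinant HDAC1 incubated 1 h with inhibitor (0–1 μM) and class I-specific Fluor de Lys substrate, then developer added and fluorescence read. Compound with substrate and developer but no enzyme served as interference control. Three experiments, each in triplicate.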

Experiment [5] shares this target. Put plainly: Inhibition of human HDAC1 (unknown origin) at 0.1 uM using Fluor de Lys substrate fluorimetric assay. An outline of the steps: as §2
Experiment [6] has as its target T2, Histone deacetylase (Homo sapiens) (UniProt Q13547+O15379+Q9UBN7+Q92769+Q9UQL6+Q8WUI4+Q9BY41+Q96DB2+P56524+Q9UKV0+Q969S8). In words: Inhibition of human HDAC in human HCT116 cells assessed as global histone H3 lysine-9 acetylation levels at 0.01 to 1 uM after 24 hrs by Western blotting method. The note with it: HCT-116. The class given is cell-based. An outline of the steps:
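HCT116 cells treated 24 h with 10 nM, 100 nM or 1 μM compound, or DMSO. Western blot probed with anti-acetyl-H3 primary antibody and β-actin as loading control. Detection by dye-conjugated secondary antibodies on an infrared scanner.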
For orientation: Immunoblotting shows a protein as a band on a membrane.

A short description of experiment [7]: Growth inhibition of human HCT116 cells after 96 hrs by MTS assay. The experiment is classed as functional. To be noted: HCT-116, 96 h. An outline of the steps:
(§3)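 HCT116 colorectal cells seeded at 3×10⁴ cells/well in quadruplicate, attached overnight, then medium replaced with compound-containing medium; 96 h at 37 °C, 5% CO₂. CellTiter 96 One Solution MTS added, 1.5 h at 37 °C, absorbance at 490 nm. Two experiments, each with 4 replicates, mean with SEM; GI50 taken from growth curves.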
A general note: Tetrazolium dyes change colour on reduction, which living cells bring about.

Experiment [8] concerns HCT-116. Put plainly: Inhibition of cell proliferation of human HCT116 cells at […] after 96 hrs by MTS assay. The experiment is classed as functional, cell-based. An outline of the steps: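 HCT116 colorectal cells seeded at 3×10⁴ cells/well in quadruplicate, left to attach overnight, then given fresh medium with compound for 96 h at 37 °C, 5% CO₂. MTS reagent added for 1.5 h, absorbance read at 490 nm. Mean of two experiments, each with 4 replicates.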

In experiment [9] the target is T1, Protein deacetylase HDAC6 (Homo sapiens). Put plainly: Inhibition of human HDAC6 (unknown origin) at 1 uM using Fluor de Lys substrate fluorimetric assay. Summed up:
as §1

Experiment [10] has as its system HCT-116. In words: Growth inhibition of human HCT116 cells at 5 uM after 96 hrs by MTS assay. The experiment is classed as functional, cell-based. Summed up:
as §3

Experiment [11] addresses T2, Histone deacetylase (Homo sapiens). To be noted: HCT-116, 1 uM.

What is called inhibition is the share of the control response that was lost under treatment. What is called GI50 is the concentration at which growth is held to half of that of the control. The low end stands for greater sensitivity of the cells, the high end for lower sensitivity of the cells.

Activity calls are given as the source filed them. The rule behind the calls is not given here.

Chain of Histone deacetylase 1 (Homo sapiens) (Q13547 whole entry): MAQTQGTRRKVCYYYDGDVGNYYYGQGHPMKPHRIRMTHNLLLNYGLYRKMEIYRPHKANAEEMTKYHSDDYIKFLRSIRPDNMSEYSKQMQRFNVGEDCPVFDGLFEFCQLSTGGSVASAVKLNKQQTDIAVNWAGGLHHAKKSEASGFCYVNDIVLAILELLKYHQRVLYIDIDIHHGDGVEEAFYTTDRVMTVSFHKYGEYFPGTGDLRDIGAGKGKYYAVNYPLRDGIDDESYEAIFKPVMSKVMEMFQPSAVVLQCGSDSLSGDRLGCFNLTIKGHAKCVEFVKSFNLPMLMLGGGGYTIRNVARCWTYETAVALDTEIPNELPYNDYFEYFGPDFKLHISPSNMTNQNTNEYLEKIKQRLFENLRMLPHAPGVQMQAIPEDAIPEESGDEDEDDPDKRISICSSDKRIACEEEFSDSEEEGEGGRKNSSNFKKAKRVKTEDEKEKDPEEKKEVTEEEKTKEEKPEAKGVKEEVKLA

Take `CCCCCCCC(=O)SCC/C=C/[C@@H]1CC(=O)NCc2nc(cs2)C2=N[C@@](C)(CS2)C(=O)N[C@@H](C(C)C)C(=O)O1`: the inhibition result in [1], in experiment [2] and in experiment [6] was “Active” throughout. Besides, the inhibition in experiment [3] is 75%; in experiment [4], more than 90%; in experiment [5], 15%.

Consider `C=CC[C@@H]1NC(=O)[C@]2(C)CSC(=N2)c2csc(n2)CNC(=O)C[C@@H](/C=C/CCSC(=O)CCCCCCC)OC1=O`, for which the GI50 in experiment [7] stood at 10 nM. Besides, the inhibition result in experiment [2] and in experiment [6] was “Active” in each case. Moreover, the inhibition in [3] is 55%; in experiment [9], 50%; in experiment [4], more than 90%. The inhibition result (in the experiment on HCT-116 [8]; in experiment [5]) was “inactive” in each case.

For `CCCCCCCC(=O)SCC/C=C/[C@@H]1CC(=O)NCc2nc(cs2)C2=N[C@](C)(CS2)C(=O)N[C@@H](C(C)C)C(=O)O1`, the “growth inhibition (GI)” value with HCT-116 [10] is “inactive”. Further, the inhibition in [4] was less than 15%. The inhibition result in [11] was “Active”. For the same compound, the inhibition result in experiment [6] is “inactive”.

Turning to `CCCCCCCC(=O)SCC/C=C/[C@@H]1CC(=O)NCc2nc(cs2)C2=N[C@@](C)(CS2)C(=O)N[C@@H](Cc2cccc3ccccc23)C(=O)O1`, the GI50 in experiment [7] worked out at 56 nM. The inhibition entry in experiment [2] and in experiment [6] was “Active” each time. Moreover, the inhibition is 50% in experiment [3], 50% in experiment [9], more than 90% in experiment [4] and 15% in [5]. Also, in the experiment on HCT-116 [8], the inhibition result is “inactive”.

Take `CCCCCCCC(=O)SCC/C=C/[C@@H]1CC(=O)NCc2nc(cs2)C2=N[C@@](C)(CS2)C(=O)N[C@H](Cc2cccc3ccccc23)C(=O)O1`: the inhibition entry in [1] and in experiment [6] was “inactive” in each case. Moreover, the “growth inhibition (GI)” value in the experiment with HCT-116 [10] is “inactive”. Further, in experiment [4], the inhibition is less than 15%.

The record behind these values is ChEMBL document CHEMBL3352516, “Synthesis and biological evaluation of largazole analogues with modified surface recognition cap groups” (2014).
